Calls of active or inactive are those of the source. The rule behind the calls is not given here.
Tests used:
[1] = biological target: Ubiquitin carboxyl-terminal hydrolase BAP1 (Homo sapiens) (UniProt Q92560); assay: Inhibition of His6-tagged recombinant human BAP1 assessed as reduction in cleavage of luminescent substrate Ub-AML at 100 uM
How it was run: (§1)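 Purified recombinant DUBs assayed with Ub-AML as luminescent substrate, using the Glo reagent protocol and read on a microplate luminometer.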

[2] = test system: HeLa; assay: Inhibition of deubiquitinase in human HeLa cell extracts assessed as decrease in global DUB activity at 50 uM using luminescent substrate Ub-AML; type: cell-free
How it was run: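 HeLa crude extracts used as the DUB source, prepared as for the ABP assays. Global DUB activity read by luminescence with Ub-AML substrate, using the Glo reagent protocol.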

[3] = biological target: Ubiquitin carboxyl-terminal hydrolase 14 (Homo sapiens) (UniProt P54578); assay: Inhibition of USP14 in intact human HeLa cells assessed as induction of formation of high molecular weight complexes with USP14 at 10 uM in presence of glutathione incubated for 2 hrs by immunoblot analysis; type: cell-based
Sequence of Ubiquitin carboxyl-terminal hydrolase 14 (Homo sapiens) (P54578 whole entry): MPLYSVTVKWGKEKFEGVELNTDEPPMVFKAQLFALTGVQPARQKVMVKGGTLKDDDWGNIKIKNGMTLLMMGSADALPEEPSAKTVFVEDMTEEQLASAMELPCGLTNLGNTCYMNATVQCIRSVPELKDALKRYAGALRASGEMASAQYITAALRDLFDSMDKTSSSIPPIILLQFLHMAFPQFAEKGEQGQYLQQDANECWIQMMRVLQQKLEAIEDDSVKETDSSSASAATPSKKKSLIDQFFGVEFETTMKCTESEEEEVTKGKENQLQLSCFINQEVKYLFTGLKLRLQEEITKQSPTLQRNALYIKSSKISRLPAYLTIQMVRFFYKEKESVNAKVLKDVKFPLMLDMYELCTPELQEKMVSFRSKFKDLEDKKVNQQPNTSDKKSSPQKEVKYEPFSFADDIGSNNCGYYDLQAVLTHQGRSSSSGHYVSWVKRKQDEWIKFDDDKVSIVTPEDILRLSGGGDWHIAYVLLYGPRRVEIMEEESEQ
How it was run: (§2)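 Intact HeLa cells (DMEM, 10% FBS, about 80% confluent) treated 2 h with vehicle or 10 μM compound, with or without 10 mM DTT or 10 mM GSH. Cells washed in cold PBS and lysed in RIPA with protease and phosphatase inhibitors. High-MW species detected by SDS-PAGE immunoblot; shorter exposures served as loading control.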

[4] = biological target: Ubiquitin carboxyl-terminal hydrolase 14 (Homo sapiens) (UniProt P54578); assay: Inhibition of USP14 in intact human HeLa cells assessed as induction of formation of high molecular weight complexes with USP14 at 10 uM in presence of dithiothreitol incubated for 2 hrs by immunoblot analysis; type: cell-based; how it was run: as §2
[5] = biological target: T1, Ubiquitin carboxyl-terminal hydrolase isozyme L5 (Homo sapiens) (UniProt Q9Y5K5); assay: Inhibition of UCH-37 in human HeLa crude cell extracts assessed as induction of formation of high molecular weight complexes with […] at 10 uM incubated for 2 hrs in presence of glutathione by immunoblot analysis; type: cell-free
T1 sequence (whole entry): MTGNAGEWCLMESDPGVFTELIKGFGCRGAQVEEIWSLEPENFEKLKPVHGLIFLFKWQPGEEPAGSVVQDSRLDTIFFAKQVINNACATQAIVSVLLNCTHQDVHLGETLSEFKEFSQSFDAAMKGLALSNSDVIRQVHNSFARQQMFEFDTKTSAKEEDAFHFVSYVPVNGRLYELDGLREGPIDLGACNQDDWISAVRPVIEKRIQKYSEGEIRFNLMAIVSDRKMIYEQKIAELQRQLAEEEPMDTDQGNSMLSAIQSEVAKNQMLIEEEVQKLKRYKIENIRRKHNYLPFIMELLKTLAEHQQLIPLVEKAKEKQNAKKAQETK

[6] = biological target: Anamorsin (Homo sapiens) (UniProt Q6FI81); assay: Inhibition of CIAPIN1 in human KMS11 cells assessed as induction of high molecular weight complex formation at 1 to 10 uM incubated for 6 hrs by immunoblot analysis; type: cell-based
Sequence of Anamorsin (Homo sapiens) (Q6FI81 whole entry): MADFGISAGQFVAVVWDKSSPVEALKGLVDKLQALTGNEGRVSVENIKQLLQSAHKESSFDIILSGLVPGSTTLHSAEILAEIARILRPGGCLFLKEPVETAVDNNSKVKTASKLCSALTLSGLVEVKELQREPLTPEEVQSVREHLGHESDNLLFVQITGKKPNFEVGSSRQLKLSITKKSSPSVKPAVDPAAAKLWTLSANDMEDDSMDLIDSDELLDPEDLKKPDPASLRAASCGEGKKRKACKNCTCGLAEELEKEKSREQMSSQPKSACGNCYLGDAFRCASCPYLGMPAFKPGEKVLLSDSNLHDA

[7] = species: Homo sapiens; assay: Inhibition of purified 19S proteasome (unknown origin) assessed as reduction in cleavage of luminescent substrate Ub-AML at 100 uM
[8] = biological target: T1, Ubiquitin carboxyl-terminal hydrolase isozyme L5 (Homo sapiens); assay: Inhibition of UCH-37 in intact human HeLa cells assessed as induction of formation of high molecular weight complexes with USP14 at 10 uM incubated for 2 hrs by immunoblot analysis; type: cell-based; how it was run: as §2
[9] = test system: HeLa; assay: Inhibition of deubiquitinase in human HeLa cell extracts assessed as increase in high molecular weight protein complexes at 10 uM incubated for 2 hrs in presence of DTT by SDS-PAGE and Coomassie Blue staining based method; type: cell-free
[10] = test system: HeLa; assay: Inhibition of deubiquitinase in human HeLa cell extracts assessed as induction of accumulation of high molecular weight ubiquitylated proteins at 10 uM incubated for 2 hrs in presence of GSH by immunoblot analysis; type: cell-free
[11] = test system: HeLa; assay: Cytotoxicity in human HeLa cells assessed as reduction in cell viability incubated for 72 hrs Cell-titer Glo reagent based assay; type: functional
How it was run: (§3)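 Tumor lines grown at 37 °C, 5% CO2 with 10% FBS (DMEM for HeLa and SiHa; RPMI for HCT116) and exposed to compound for 72 h. Viability read by CellTiter Glo luminescence; IC50 derived from n=6.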

[12] = biological target: Ubiquitin carboxyl-terminal hydrolase 5 (Homo sapiens) (UniProt P45974); assay: Inhibition of human recombinant isopeptidase T assessed as reduction in cleavage of luminescent substrate Ub-AML at 100 uM; how it was run: as §1
Sequence of Ubiquitin carboxyl-terminal hydrolase 5 (Homo sapiens) (P45974 whole entry): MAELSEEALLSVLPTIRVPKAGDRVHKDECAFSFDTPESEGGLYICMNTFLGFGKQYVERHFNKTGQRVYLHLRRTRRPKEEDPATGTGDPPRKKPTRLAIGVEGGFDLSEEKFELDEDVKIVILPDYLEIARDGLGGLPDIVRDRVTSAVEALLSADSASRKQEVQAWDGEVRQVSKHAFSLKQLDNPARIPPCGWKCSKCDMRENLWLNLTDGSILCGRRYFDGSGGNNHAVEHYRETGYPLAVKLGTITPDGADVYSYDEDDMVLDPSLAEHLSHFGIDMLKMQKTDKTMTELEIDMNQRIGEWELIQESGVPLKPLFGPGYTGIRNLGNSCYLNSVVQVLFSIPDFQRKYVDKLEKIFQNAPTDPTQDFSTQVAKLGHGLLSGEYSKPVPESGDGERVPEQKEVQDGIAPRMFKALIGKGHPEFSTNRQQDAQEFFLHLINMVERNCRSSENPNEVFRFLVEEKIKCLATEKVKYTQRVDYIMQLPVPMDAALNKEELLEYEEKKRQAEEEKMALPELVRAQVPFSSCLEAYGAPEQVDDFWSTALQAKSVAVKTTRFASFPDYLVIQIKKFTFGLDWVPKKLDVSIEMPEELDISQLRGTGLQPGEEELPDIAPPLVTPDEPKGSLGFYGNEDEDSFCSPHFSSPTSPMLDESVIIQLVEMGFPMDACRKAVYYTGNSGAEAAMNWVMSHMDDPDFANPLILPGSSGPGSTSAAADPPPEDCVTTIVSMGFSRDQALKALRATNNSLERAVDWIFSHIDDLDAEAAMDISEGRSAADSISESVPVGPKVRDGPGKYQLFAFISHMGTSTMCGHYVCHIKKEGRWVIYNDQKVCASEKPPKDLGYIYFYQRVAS

[13] = biological target: Ubiquitin carboxyl-terminal hydrolase 8 (Homo sapiens) (UniProt P40818); assay: Inhibition of N-terminal His6-tagged full length recombinant human USP8 assessed as reduction in cleavage of luminescent substrate Ub-AML at 100 uM; how it was run: as §1
Sequence of Ubiquitin carboxyl-terminal hydrolase 8 (Homo sapiens) (P40818 whole entry): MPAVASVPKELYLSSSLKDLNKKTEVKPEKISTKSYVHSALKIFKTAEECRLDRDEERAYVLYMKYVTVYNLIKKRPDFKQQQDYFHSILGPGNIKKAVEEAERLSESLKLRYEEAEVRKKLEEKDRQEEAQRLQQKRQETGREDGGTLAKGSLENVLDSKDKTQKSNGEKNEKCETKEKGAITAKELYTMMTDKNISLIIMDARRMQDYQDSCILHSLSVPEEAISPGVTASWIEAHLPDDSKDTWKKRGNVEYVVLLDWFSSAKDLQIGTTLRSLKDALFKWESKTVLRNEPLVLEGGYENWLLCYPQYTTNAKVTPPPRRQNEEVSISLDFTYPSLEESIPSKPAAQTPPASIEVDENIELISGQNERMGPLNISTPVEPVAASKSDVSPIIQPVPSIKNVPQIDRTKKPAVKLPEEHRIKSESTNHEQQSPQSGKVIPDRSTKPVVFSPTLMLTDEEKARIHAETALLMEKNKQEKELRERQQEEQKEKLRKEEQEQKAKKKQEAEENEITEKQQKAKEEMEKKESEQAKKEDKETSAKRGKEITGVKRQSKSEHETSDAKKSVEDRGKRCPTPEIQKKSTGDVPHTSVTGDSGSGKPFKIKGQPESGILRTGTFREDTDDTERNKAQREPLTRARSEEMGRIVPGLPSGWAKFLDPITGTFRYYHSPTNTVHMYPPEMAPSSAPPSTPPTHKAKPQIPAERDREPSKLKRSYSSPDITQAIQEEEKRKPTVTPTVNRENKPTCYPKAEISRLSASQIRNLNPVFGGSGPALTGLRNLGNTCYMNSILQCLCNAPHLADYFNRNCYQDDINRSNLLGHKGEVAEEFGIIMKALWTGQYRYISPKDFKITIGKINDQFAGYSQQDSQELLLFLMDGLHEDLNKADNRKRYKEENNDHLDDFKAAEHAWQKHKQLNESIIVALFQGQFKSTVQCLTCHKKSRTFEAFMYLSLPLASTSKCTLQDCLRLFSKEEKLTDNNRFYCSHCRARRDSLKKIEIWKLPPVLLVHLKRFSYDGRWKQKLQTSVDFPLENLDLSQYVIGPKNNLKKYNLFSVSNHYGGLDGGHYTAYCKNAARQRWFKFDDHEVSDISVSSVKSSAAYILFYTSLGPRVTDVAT

[14] = biological target: Anamorsin (Homo sapiens) (UniProt Q6FI81); assay: Inhibition of CIAPIN1 in human KMS11 cells assessed as […] depletion of stable CIAPIN1 levels at 1 to 10 uM incubated for 6 hrs by immunoblot analysis; type: cell-based
[15] = biological target: Ubiquitin carboxyl-terminal hydrolase isozyme L3 (Homo sapiens) (UniProt P15374); assay: Inhibition of human recombinant UCHL3 assessed as reduction in cleavage of luminescent substrate Ub-AML at 100 uM; how it was run: as §1
Sequence of Ubiquitin carboxyl-terminal hydrolase isozyme L3 (Homo sapiens) (P15374 whole entry): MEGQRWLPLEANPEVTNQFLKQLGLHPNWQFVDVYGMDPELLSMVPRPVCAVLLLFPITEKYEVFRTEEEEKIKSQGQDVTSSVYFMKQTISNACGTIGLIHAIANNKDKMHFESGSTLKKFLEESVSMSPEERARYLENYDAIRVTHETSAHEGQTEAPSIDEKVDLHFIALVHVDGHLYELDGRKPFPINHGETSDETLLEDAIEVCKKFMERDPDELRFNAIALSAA

[16] = biological target: T1, Ubiquitin carboxyl-terminal hydrolase isozyme L5 (Homo sapiens); assay: Inhibition of UCH-37 in human HeLa crude cell extracts assessed as induction of formation of high molecular weight complexes with […] at 10 uM incubated for 2 hrs by immunoblot analysis; type: cell-free
[17] = biological target: T1, Ubiquitin carboxyl-terminal hydrolase isozyme L5 (Homo sapiens); assay: Inhibition of UCH-37 in human HeLa crude cell extracts assessed as induction of formation of high molecular weight complexes with […] at 10 uM incubated for 2 hrs in presence of dithiothreitol by immunoblot analysis; type: cell-free
[18] = biological target: Ubiquitin carboxyl-terminal hydrolase 14 (Homo sapiens) (UniProt P54578); assay: Inhibition of USP14 in human HeLa crude cell extracts assessed as induction of formation of high molecular weight complexes with USP14 at 10 uM incubated for 2 hrs in presence of glutathione by immunoblot analysis; type: cell-free
[19] = test system: HCT-116; assay: Cytotoxicity in human HCT116 cells assessed as reduction in cell viability incubated for 72 hrs Cell-titer Glo reagent based assay; type: functional; how it was run: as §3
[20] = test system: HeLa; assay: Inhibition of deubiquitinase in human HeLa cell extracts assessed as inhibition of HA-Ub-C2Br probe labeling at 1 to 100 uM incubated for 30 mins by immunoblot analysis; type: cell-free
[21] = biological target: Tumor necrosis factor alpha-induced protein 3 (Homo sapiens) (UniProt P21580); assay: Inhibition of A20 catalytic domain (unknown origin) assessed as reduction in cleavage of luminescent substrate Ub-AML at 100 uM; how it was run: as §1
Sequence of Tumor necrosis factor alpha-induced protein 3 (Homo sapiens) (P21580 whole entry, the tested form may be a part): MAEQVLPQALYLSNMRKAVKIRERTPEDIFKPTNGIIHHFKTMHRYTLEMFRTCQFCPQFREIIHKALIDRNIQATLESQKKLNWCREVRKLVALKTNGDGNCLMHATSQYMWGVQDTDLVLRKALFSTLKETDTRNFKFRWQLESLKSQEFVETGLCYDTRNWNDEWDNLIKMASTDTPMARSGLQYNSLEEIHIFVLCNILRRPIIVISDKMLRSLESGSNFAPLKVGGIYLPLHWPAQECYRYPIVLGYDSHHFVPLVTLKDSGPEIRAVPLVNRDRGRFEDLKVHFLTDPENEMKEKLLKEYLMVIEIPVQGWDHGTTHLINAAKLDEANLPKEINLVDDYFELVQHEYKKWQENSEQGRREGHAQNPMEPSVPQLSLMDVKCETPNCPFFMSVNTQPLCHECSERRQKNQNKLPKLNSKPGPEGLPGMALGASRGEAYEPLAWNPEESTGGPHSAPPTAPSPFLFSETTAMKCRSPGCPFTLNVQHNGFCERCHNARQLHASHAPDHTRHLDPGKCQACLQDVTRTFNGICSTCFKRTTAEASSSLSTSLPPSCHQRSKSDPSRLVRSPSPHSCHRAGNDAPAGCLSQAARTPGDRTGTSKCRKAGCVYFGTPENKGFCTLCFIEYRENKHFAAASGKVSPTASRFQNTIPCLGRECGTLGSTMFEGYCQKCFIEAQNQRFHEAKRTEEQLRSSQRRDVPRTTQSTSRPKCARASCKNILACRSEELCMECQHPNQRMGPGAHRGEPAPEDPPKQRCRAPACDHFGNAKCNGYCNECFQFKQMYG

[22] = test system: HeLa; assay: Inhibition of deubiquitinase in human HeLa cell extracts assessed as induction of accumulation of high molecular weight ubiquitylated proteins at 10 uM incubated for 2 hrs in presence of DTT by immunoblot analysis; type: cell-free
[23] = test system: HeLa; assay: Inhibition of deubiquitinase in human HeLa cell extracts assessed as induction of accumulation of high molecular weight ubiquitylated proteins at 10 uM incubated for 2 hrs by immunoblot analysis; type: cell-free
[24] = biological target: Ubiquitin carboxyl-terminal hydrolase 14 (Homo sapiens) (UniProt P54578); assay: Inhibition of USP14 in human HeLa crude cell extracts assessed as induction of formation of high molecular weight complexes with USP14 at 10 uM incubated for 2 hrs by immunoblot analysis; type: cell-free
[25] = biological target: Ubiquitin carboxyl-terminal hydrolase 14 (Homo sapiens) (UniProt P54578); assay: Inhibition of USP14 in human HeLa crude cell extracts assessed as induction of formation of high molecular weight complexes with USP14 at 10 uM incubated for 2 hrs in presence of dithiothreitol by immunoblot analysis; type: cell-free

Sequence of Ubiquitin carboxyl-terminal hydrolase BAP1 (Homo sapiens) (Q92560 whole entry): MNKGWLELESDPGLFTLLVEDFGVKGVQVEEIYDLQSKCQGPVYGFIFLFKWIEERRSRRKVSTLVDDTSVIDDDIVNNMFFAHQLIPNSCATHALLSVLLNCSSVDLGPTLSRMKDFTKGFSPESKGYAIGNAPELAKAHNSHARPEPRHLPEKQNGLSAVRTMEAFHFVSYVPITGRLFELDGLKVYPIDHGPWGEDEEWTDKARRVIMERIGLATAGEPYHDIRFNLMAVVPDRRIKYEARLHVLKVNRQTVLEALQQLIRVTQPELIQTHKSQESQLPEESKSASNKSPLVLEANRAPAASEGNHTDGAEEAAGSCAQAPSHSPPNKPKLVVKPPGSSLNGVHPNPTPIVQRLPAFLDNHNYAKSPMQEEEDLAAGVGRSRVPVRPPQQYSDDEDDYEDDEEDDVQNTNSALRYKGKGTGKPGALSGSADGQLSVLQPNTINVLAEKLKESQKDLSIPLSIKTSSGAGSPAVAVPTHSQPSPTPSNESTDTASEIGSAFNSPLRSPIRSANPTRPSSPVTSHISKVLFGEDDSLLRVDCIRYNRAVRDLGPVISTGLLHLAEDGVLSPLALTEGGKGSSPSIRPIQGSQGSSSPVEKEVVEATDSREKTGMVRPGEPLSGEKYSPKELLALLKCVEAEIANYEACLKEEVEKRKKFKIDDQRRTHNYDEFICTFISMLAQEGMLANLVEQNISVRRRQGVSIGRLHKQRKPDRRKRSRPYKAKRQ

For `C=CC(=O)N1C/C(=C\c2ccc([N+](=O)[O-])cc2)C(=O)/C(=C/c2ccc([N+](=O)[O-])cc2)C1`, the inhibition [1] was “Active”, the inhibition [2] was “Active” and the inhibition [3] was “inactive”. The inhibition [4] was “inactive”, the inhibition [5] was “inactive” and the inhibition [6] was “Active”. The inhibition [7] was “Active”, the inhibition [8] was “Active” and the inhibition [9] was “inactive”. For the same compound, the inhibition [10] was “inactive”, the Activity [11] was “Active” and the inhibition [12] was “Active”. For the same compound, the inhibition [13] was “Active”, the inhibition [14] was “Active” and the inhibition [15] was “Active”. For the same compound, the inhibition [16] was “Active”, the inhibition [17] was “inactive” and the inhibition [18] was “inactive”. The Activity [19] was “Active”, the inhibition [20] was “Active” and the inhibition [21] was “Active”. The inhibition [22] was “inactive”, the inhibition [23] was “Active” and the inhibition [24] was “Active”. The inhibition [25] was “inactive”.

From ChEMBL document CHEMBL4354861, “Re-Evaluating the Mechanism of Action of α,β-Unsaturated Carbonyl DUB Inhibitors b-AP15 and VLX1570: A Paradigmatic Example of Unspecific Protein Cross-linking with Michael Acceptor Motif-Containing Drugs” (J Med Chem, 2020)
